Active and inactive are the calls of the source. No cut-off for these calls is given here.

Assay [1] addresses T1, Heat shock protein HSP 90-alpha (Homo sapiens, UniProt P07900). Description: Inhibition of HSP90-alpha (unknown origin) expressed in Escherichia coli BL21 assessed as reduction in ATPase activity in presence of PEP, NADH and ATP by pyruvate kinase/lactic dehydrogenase based coupled enzyme assay.
In assay [2] the target is T2, Heat shock protein HSP 90-beta (Homo sapiens, UniProt P08238). Kind of assay: Inhibition of HSP90-beta (unknown origin) expressed in Escherichia coli BL21 assessed as reduction in ATPase activity in presence of PEP, NADH and ATP by pyruvate kinase/lactic dehydrogenase based coupled enzyme assay.
T2 sequence (P08238 whole entry): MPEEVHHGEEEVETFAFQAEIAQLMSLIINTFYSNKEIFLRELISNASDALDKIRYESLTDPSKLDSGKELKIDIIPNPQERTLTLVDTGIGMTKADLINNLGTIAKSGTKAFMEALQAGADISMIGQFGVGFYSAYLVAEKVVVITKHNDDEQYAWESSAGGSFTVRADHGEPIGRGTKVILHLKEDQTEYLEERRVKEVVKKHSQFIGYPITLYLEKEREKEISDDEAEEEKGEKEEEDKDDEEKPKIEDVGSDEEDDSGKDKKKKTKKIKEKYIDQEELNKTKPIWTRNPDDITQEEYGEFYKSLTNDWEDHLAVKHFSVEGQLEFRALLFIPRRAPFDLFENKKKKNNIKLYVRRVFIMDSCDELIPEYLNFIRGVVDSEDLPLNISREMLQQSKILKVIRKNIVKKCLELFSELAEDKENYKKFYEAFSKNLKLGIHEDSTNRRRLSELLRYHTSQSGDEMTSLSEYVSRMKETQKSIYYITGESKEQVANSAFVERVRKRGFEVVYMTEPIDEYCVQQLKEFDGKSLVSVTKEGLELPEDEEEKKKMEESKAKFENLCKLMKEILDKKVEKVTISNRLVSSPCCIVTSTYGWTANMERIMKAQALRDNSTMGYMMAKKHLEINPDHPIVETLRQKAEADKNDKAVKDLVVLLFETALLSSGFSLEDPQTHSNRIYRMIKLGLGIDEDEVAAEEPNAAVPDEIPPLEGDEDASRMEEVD
For assay [3], the system named is CNE-2. Kind of assay: Cytotoxicity in human CNE-2 cells assessed as reduction in cell viability incubated for 48 hrs by MTT assay. Particulars: CNE-2, 48 h. Format: cell-based. The method, boiled down:
(§1)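 Cells were seeded at 3 × 10³ cells per well and grown for 24 h at 37 °C in 5% CO₂. CNE2 was grown in RPMI 1640 and HeLa and HepG2 in DMEM, each with 10% FBS and 1% penicillin/streptomycin. Cells were exposed to 0−20 μM inhibitor for 48 h, with a DMSO solvent control. MTT (0.5 mg/mL) was then added for 3 h.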

Assay [4] addresses T1, Heat shock protein HSP 90-alpha. Description: Binding affinity to HSP90-alpha (unknown origin) expressed in Escherichia coli BL21 by SPR assay.
Assay [5] deals with T2, Heat shock protein HSP 90-beta. Description: Binding affinity to HSP90-beta (unknown origin) expressed in Escherichia coli BL21 by SPR assay.
In assay [6] the test system is HepG2. Kind of assay: Cytotoxicity in human HepG2 cells assessed as reduction in cell viability incubated for 48 hrs by MTT assay. As to conditions: HepG2, 48 h. Format: cell-based. In outline:
as §1

Assay [7] concerns HeLa. Description: Cytotoxicity in human HeLa cells assessed as reduction in cell viability incubated for 48 hrs by MTT assay. Format: cell-based. In outline:
as §1

Turning to `CC(C)(C)c1ccc(Cn2cc(-c3ccc(O)cc3N)nn2)cc1`, the IC50 in assay [1] was found to be 13.7 µM; in assay [2], 14.6 µM; in assay [3], 1.6 µM.

Take `O=C(O)c1csc(-c2ccc(Cl)cc2)n1`: the outcome in assay [4] was Active.

Consider `CCSc1ccc(N)s1`, for which the result in assay [4] was Active.

As for `CC(C)(C)c1csc(N)n1`, in assay [4], the result was Active.

In the case of `Nc1cccs1`, in assay [4], the result was Active.

Regarding `COc1ccc(-c2cn(Cc3ccc(C(C)(C)C)cc3)nn2)cc1`, the Kd in assay [4] and in assay [5] was 4.8 µM in each case. Besides, the IC50 in assay [1] was 5.6 µM; in assay [2], 5.6 µM; in assay [6], > 50 µM; in assay [7], > 50 µM; in assay [3] it was 4 µM.

`Nc1cc(-c2ccccc2)n[nH]1`: the result in assay [4] was Active.

As to `Cc1noc(N)c1C`, the outcome in assay [4] was Active.

For `CC(=O)c1ccc(-n2ccnc2)cc1`, the result in assay [4] was Active.

Turning to `COc1cc(-c2cn(Cc3ccc(C(C)(C)C)cc3)nn2)cc(OC)c1OC`, the IC50 stood at 2.7 µM in assay [1], 2.7 µM in assay [2] and 1.8 µM in assay [3].

`COc1ccc(-c2cn(Cc3ccc(C(C)(C)C)cc3)nn2)c(N)c1`: the values for the IC50 in assay [1], in assay [2] and in assay [3] were > 40 µM, > 40 µM and > 20 µM, respectively.

Turning to `CC(C)(C)c1ccc(Cn2cc(-c3ccc(O)cc3[N+](=O)[O-])nn2)cc1`, the IC50 in assay [1] was 1.7 µM; in assay [2] it was 1.7 µM; in assay [3], 1.6 µM.

Regarding `CC(C)(C)c1ccc(Cn2cc(-c3ccc(O)cc3)nn2)c(O)c1`, the results for the IC50 in assay [1], in assay [2] and in assay [3] were > 40 µM, > 40 µM and > 20 µM, respectively.

`COc1ccc(-c2cn(Cc3cc(C(F)(F)F)cc(C(F)(F)F)c3)nn2)cc1`: the Kd in assay [4] worked out at 3.1 µM; in assay [5] it was 7 µM. Besides, the IC50 came to 6.2 µM in assay [1]; 9.8 µM in assay [2]; 18.1 µM in assay [6]; 22.4 µM in assay [7]; 14.1 µM in assay [3].

As to `CC(C)(C)c1ccc(Cn2cc(-c3ccc(O)cc3)nn2)cc1`, the IC50 was found to be 1.3 µM in assay [1], 1.8 µM in assay [2] and 5.6 µM in assay [3].

For `C=CCNC1=C2C[C@@H](C)C[C@H](OC)[C@H](O)[C@@H](C)/C=C(\C)[C@H](OC(N)=O)[C@@H](OC)/C=C\C=C(/C)C(=O)NC(=CC1=O)C2=O` [TANESPIMYCIN], the IC50 was 8 µM in assay [6], 19.4 µM in assay [7] and 3.03 µM in assay [3].

In the case of `COc1ccc(-c2cn(Cc3ccc(C(C)(C)C)cc3)nn2)c([N+](=O)[O-])c1`, the values for the IC50 in assay [1], in assay [2] and in assay [3] were 5 µM, 5 µM and 1.6 µM, respectively.
